Experimental data reported in ChEMBL document CHEMBL3853320, “Discovery of Imidazoquinolines as a Novel Class of Potent, Selective, and in Vivo Efficacious Cancer Osaka Thyroid (COT) Kinase Inhibitors” (J Med Chem, 2016).
In brackets after ≈: the same amount, converted by molar mass. One block for each compound: values may come before it. Activity calls are given as the source filed them. The rule behind the calls is not given here.

Tests used:
[1] = target: T1, Mitogen-activated protein kinase kinase kinase 8 (Homo sapiens, UniProt P41279); test: Inhibition of COT in LPS-stimulated human PBMC assessed as reduction in TNFalpha release incubated for 1 hr followed by stimulation with LPS for 4 hrs by HTRF assay
T1 sequence (P41279 whole entry): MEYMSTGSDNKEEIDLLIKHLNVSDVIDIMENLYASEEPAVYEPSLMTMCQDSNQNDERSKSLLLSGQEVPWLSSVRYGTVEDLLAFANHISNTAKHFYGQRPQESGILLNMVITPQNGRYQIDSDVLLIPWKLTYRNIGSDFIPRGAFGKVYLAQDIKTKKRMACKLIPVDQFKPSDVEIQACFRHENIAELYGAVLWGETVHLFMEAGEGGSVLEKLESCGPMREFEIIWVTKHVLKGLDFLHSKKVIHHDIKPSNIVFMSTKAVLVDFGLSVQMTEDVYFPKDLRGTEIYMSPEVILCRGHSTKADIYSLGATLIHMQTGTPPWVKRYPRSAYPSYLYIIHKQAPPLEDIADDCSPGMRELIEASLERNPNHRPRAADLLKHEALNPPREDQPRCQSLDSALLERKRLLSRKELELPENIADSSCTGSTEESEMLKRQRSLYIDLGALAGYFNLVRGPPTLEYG
Outline: (§1)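 Primary human PBMCs were stimulated with LPS. Read-outs were pERK, TNFα release, or p65 phosphorylation, each reported as IC50.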

[2] = target: T1, Mitogen-activated protein kinase kinase kinase 8; test: Inhibition of COT in LPS-stimulated human PBMC assessed as reduction in ERK1/2 phosphorylation incubated for 60 mins followed by LPS stimulation for 12 mins by flow cytometric analysis; outline: as §1
[3] = target: T1, Mitogen-activated protein kinase kinase kinase 8; test: Inhibition of human COT (66 to 395 residues) expressed in Sf21 cells using 5-Fluo-Ahx-AGAGSGQLIDSNleANSFVGTR-NH2 as substrate after 60 mins by caliper microfluidic mobility shift assay
[4] = Equilibrium solubility of the compound at pH 6.8 after 16 hrs by mass spectrometric analysis; assay type: physicochemical; settings: buffer
[5] = Octanol-water partition coefficient, log P of the compound by shake-flask method; assay type: physicochemical
[6] = target: T1, Mitogen-activated protein kinase kinase kinase 8; test: Inhibition of COT in LPS-stimulated human whole blood assessed as reduction in TNFalpha release incubated for 30 mins followed by stimulation with LPS for 3 hrs by HTRF assay; assay type: tissue-based
Outline: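 Human whole blood was stimulated with LPS, and TNFα release was measured as IC50.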

[7] = Equilibrium solubility of the compound at pH 4 after 16 hrs by mass spectrometric analysis; assay type: physicochemical; settings: buffer
[8] = Clearance in wild type Sprague-Dawley rat plasma at 1 mg/kg, iv; assay type: ADME, organism-based
Outline: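 Male wild-type Sprague–Dawley rats were given 1 mg/kg intravenously. Clearance was derived from plasma.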

[9] = Protein binding in human plasma at 5 uM after 4 hrs by rapid equilibrium dialysis method; assay type: ADME, cell-free; settings: read-out: PPB (converted)
[10] = test system: Canis familiaris; test: Antiinflammatory activity in MSU-induced beagle dog acute synovitis model assessed as prevention of inflammation-driven lameness at 0.2 mg/kg, po administered once a week 3 hrs post MSU injection measured after 6 hrs post last dose; assay type: functional, organism-based; settings: Canis lupus familiaris
Outline: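 Lameness was induced in dogs by uric acid injection into the joint. Treatment was vehicle, test article at 5 or 15 mg/kg, or meloxicam 0.2 mg/kg. Vertical peak force of the affected limb was measured on a force plate while trotting. The read-out was the time after treatment for that force to recover to 60% of the value measured before lameness.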

[11] = Metabolic stability in bile-duct cannulated Sprague-Dawley rat assessed as parent compound remaining in urine at 3 mg/kg, iv measured over 8 hrs post dose; assay type: ADME, organism-based; settings: read-out: Stability
Outline: (§2)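 Bile-duct cannulated rats dosed in vivo. Parent and metabolites in each matrix were expressed as relative peak areas of the drug-related components detected, at the stated sampling time or collection period post dose.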

[12] = Half life in wild type Sprague-Dawley rat liver microsomes at 5 uM preincubated for 3 mins followed by NADPH addition measured after 1 hr by HPLC/MS analysis; assay type: ADME
[13] = Drug excretion in bile-duct cannulated Sprague-Dawley rat bile at 3 mg/kg, iv; assay type: ADME, organism-based; settings: read-out: Drug excretion
[14] = Metabolic stability in Sprague-Dawley rat liver microsomes assessed as parent compound remaining at 5 uM after 1 hr in presence of NADPH by HPLC/MS analysis; assay type: ADME; settings: read-out: Stability
[15] = Metabolic stability in bile-duct cannulated Sprague-Dawley rat assessed as parent compound remaining in blood at 3 mg/kg, iv measured 4 hrs post dose; assay type: ADME, organism-based; settings: read-out: Stability; outline: as §2
[16] = Drug excretion in bile-duct cannulated Sprague-Dawley rat urine at 3 mg/kg, iv; assay type: ADME, organism-based; settings: read-out: Drug excretion
[17] = Metabolic stability in bile-duct cannulated Sprague-Dawley rat assessed as parent compound remaining in bile at 3 mg/kg, iv measured over 8 hrs post dose; assay type: ADME, organism-based; settings: read-out: Stability
[18] = Metabolic stability in bile-duct cannulated Sprague-Dawley rat assessed as parent compound remaining in blood at 3 mg/kg, iv measured 1 hr post dose; assay type: ADME, organism-based; settings: read-out: Stability

SMILES: C[C@@H](CN1CCOCC1)Nc1ccc2cc(-n3cnc4cnc5cnc(-c6ccncc6)cc5c43)ccc2n1
IC50 [1]: 1.25 µM | IC50 [2]: 0.62 µM | IC50 [3]: 0.038 µM

SMILES: C[C@H](CN1CCOCC1)Nc1ccc2cc(-n3cnc4cnc5cnc(-c6ccncc6)cc5c43)ccc2n1
solubility thermodynamic at 16 h [4]: 135 µM (≈ 69.7 µg/mL) | logP [5]: 3.2 | IC50 [1]: 0.03 µM | IC50 [6]: 0.08 µM | solubility thermodynamic at 16 h [7]: > 1000 µM | IC50 [2]: 0.03 µM | clearance [8]: 221 mL/min/kg | IC50 [3]: 0.004 µM

SMILES: N#CCc1ccc(-n2cnc3cnc4cnc(-c5ccsc5)cc4c32)cc1
logP [5]: 3.9 | IC50 [3]: 0.05 µM

SMILES: CC(CN1CCOCC1)Nc1nc2ccc(-n3cnc4cnc5cnc(-c6ccccc6)cc5c43)cc2s1 (stereo unspecified)
solubility thermodynamic at 16 h [4]: 9 µM (≈ 4.69 µg/mL) | logP [5]: 4.4 | IC50 [1]: 0.13 µM | IC50 [6]: 1.01 µM | solubility thermodynamic at 16 h [7]: > 1000 µM | IC50 [2]: 0.12 µM | fraction unbound at 4 h, 5 µM [9]: < 0.01 | IC50 [3]: 0.009 µM

SMILES: c1nc2ccc(-n3cnc4cnc5cnc(N6CCCCC6)cc5c43)cc2[nH]1
IC50 [3]: 3.5 µM

SMILES: C1=C(c2cc3c(cn2)ncc2ncn(-c4ccc5nc[nH]c5c4)c23)CCCC1
IC50 [3]: 1.3 µM

SMILES: N#CCc1ccc(-n2cnc3cnc4ccc(-c5ccsc5)cc4c32)cc1
logP [5]: 4.9 | IC50 [3]: 2.6 µM

SMILES: Cc1nc2ccc(-n3cnc4cnc5cnc(-c6ccccc6)cc5c43)cc2s1
solubility thermodynamic at 16 h [4]: < 4 µM | solubility thermodynamic at 16 h [7]: < 4 µM | IC50 [3]: 0.08 µM

SMILES: N#CCc1ccc(-n2cnc3cnc4cc(Cl)c(-c5ccsc5)cc4c32)cc1
logP [5]: 5.4 | IC50 [3]: 0.8 µM

SMILES: Cc1cnc(NC(=O)C2=C(O)c3ccccc3S(=O)(=O)N2C)s1
Activity [10]: Active

SMILES: CC(CN1CCOCC1)Nc1nc2ccc(-n3cnc4cnc5cnc(-c6cccs6)cc5c43)cc2s1 (stereo unspecified)
dose excreted at 8 h [11]: 1% | solubility thermodynamic at 16 h [4]: 13 µM (≈ 6.86 µg/mL) | logP [5]: 5.1 | half-life at 5 µM [12]: < 3 min | IC50 [1]: 0.29 µM | IC50 [6]: > 10 µM | solubility thermodynamic at 16 h [7]: 261 µM (≈ 138 µg/mL) | IC50 [2]: 0.28 µM | clearance [8]: 40 mL/min/kg | dose excreted [13]: 0.63% | remaining at 1 h, 5 µM [14]: 66% | fraction unbound at 4 h, 5 µM [9]: < 0.01 | remaining at 4 h [15]: 68% | dose excreted [16]: 0.63% | dose excreted at 8 h [17]: 4% | remaining at 1 h [18]: 86% | IC50 [3]: 0.022 µM

SMILES: c1ccc(-c2cc3c(cn2)ncc2ncn(-c4ccc5ncccc5c4)c23)cc1
solubility thermodynamic at 16 h [4]: < 4 µM | solubility thermodynamic at 16 h [7]: < 4 µM | IC50 [3]: 0.096 µM

Next, values leading:

IC50 [3]: 1.3 µM
SMILES: Cc1ccc(-c2cc3c(cn2)ncc2ncn(-c4ccc5nc[nH]c5c4)c23)cc1

IC50 [3]: 0.1 µM
SMILES: c1cc(-c2cc3c(cn2)ncc2ncn(-c4ccc5nc[nH]c5c4)c23)ccn1

IC50 [3]: 0.2 µM
SMILES: Cc1cccc(-c2cc3c(cn2)ncc2ncn(-c4ccc5nc[nH]c5c4)c23)c1

logP [5]: 4 | IC50 [3]: 0.04 µM
SMILES: c1nc2ccc(-n3cnc4cnc5cnc(-c6ccsc6)cc5c43)cc2[nH]1

IC50 [3]: 0.15 µM
SMILES: c1nc2ccc(-n3cnc4cnc5cnc(-c6cn[nH]c6)cc5c43)cc2[nH]1

IC50 [3]: > 10 µM
SMILES: Clc1cc2c(cn1)ncc1ncn(-c3ccc4nc[nH]c4c3)c12

IC50 [3]: 0.16 µM
SMILES: c1nc2ccc(-n3cnc4cnc5cnc(-c6cnsc6)cc5c43)cc2[nH]1

IC50 [3]: 0.09 µM
SMILES: c1ccc(-c2cc3c(cn2)ncc2ncn(-c4ccc5nc[nH]c5c4)c23)cc1

IC50 [3]: 0.67 µM
SMILES: c1cncc(-c2cc3c(cn2)ncc2ncn(-c4ccc5nc[nH]c5c4)c23)c1
